Shown are actives, neighbours in structure and some others; about 1.7% of the full set was active somewhere.
PABP FP inh – PABP poly(A) RNA binding inhibitors, primary screen, biochemical, fluorescence polarization, uHTS. Polyadenylate-binding protein 1 (Homo sapiens), P11940. inhibition, % at 35 µM. 290,000 compounds, 1% hits. AID 2014, 2009;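 note: calls also rest on retests at 20 µM and on dose response follow-up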
Target sequence (P11940 whole entry, looked up): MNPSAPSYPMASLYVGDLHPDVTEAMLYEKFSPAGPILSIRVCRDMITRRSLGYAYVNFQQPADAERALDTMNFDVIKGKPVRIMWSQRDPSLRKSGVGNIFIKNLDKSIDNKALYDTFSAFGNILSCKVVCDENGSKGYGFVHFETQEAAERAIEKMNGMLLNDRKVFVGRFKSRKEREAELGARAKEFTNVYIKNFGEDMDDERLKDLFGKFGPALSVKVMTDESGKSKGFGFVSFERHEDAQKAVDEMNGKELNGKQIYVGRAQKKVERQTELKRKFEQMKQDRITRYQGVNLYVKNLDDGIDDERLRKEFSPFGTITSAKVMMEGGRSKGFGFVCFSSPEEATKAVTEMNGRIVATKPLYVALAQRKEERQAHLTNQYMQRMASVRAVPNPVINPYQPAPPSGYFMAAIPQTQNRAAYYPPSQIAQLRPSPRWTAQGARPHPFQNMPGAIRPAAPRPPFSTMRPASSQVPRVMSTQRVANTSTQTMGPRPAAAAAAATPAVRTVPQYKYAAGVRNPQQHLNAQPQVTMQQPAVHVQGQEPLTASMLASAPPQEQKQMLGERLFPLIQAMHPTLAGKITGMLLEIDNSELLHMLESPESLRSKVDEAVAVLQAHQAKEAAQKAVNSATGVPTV
SKN-1 block – suppressors of acrylamide-induced Pgst-4::GFP reporter in worms, primary screen, SKN-1 inhibitor project, whole organism, uHTS, GFP/RFP fluorescence ratio, strain VP596; C. elegans VP596 Pgst-4::GFP/RFP ratio, 24 h; inhibition, % at 21.8 µM; 360,000 compounds, 0.49% hits;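 active = interference check ratio from 0.5 to 1.5 plus GFP to RFP signal ratio inhibition reaching or exceeding a fixed threshold, cut at about 30% in these data, passing the limit was not always enough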
MT1-MMP act inh – blockers of MT1-MMP proenzyme processing, primary screen, HT1080 RFP-PRO-GFP cells, GFP/RFP fluorescence. GFP/RFP ratio fluorescence, overnight; percent of plate control window, DMSO zero. Matrix metalloproteinase-14 (Homo sapiens), P50281. AID 651647, 2012. 360,000 compounds, 0.061% hits. GFP/RFP ratio change, % at 20 µM;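 active = GFP/RFP ratio change of at least 30% with cell ATP level not reduced by more than half and red fluorescence within 50% of control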
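Material – HT1080 RFP-PRO-GFP cells · Control set – DMSO wells and RFP-L50D-GFP cells · Incubation – overnight cell settling, then overnight compound exposure, 37 °C, 5% CO2 · Compound dosing – single-point 20 µM compound, 1% DMSO · Read-out – GFP/RFP fluorescence ratio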
eIF4H inh – human eIF4H binding inhibitors, primary screen, translation initiation inhibitor project, biochemical, uHTS, fluorescence polarization | Eukaryotic translation initiation factor 4H (Homo sapiens), Q15056 | eIF4H fluorescence polarization binding assay | inhibition, % at 35 µM | 290,000 compounds, 0.94% hits | AID 2012, 2009;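 note: calls also rest on retests at 20 µM and on dose response follow-up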
PABP1 MLLE inh – inhibitors of PABP1 MLLE–PAM2 peptide binding, primary screen, biochemical, fluorescence polarization, FITC-PAM2, GST-MLLE. 360,000 compounds, 0.36% hits. AID 588489, 2011. inhibition, % at 20 µM. Polyadenylate-binding protein 1 (Homo sapiens), P11940; in the data active = inhibition above about 35%, passing the limit was not always enough
Large screens that a line does not name were inactive. Unless noted, the rule behind the calls is not given here.

Cc1c(N=C2N=C(NC(=O)c3cccs3)c3ccccc32)c(=O)n(-c2ccccc2)n1C	SKN-1 block 39, eIF4H inh inconclusive
CCCn1c(SCC(=O)c2ccc3c(c2)OCCO3)n[nH]c1=O	SKN-1 block 43
Fc1ccc(-n2nnc(-c3cccnc3)n2)cc1	SKN-1 block 56.2
C=CCn1c(SCC(=O)c2cc(C)n(C(C)COC)c2C)nc2sc(C)c(C)c2c1=O (stereo not given)	PABP1 MLLE inh 40
Cc1nonc1NC(=O)CSc1nc2ccccc2o1	PABP FP inh 72, eIF4H inh 83
Cn1nc(C(=O)OCC(=O)Nc2ccc(C(N)=O)cc2)c2ccccc2c1=O	none (no result: PABP FP inh, eIF4H inh)
O=C(COc1ccc(S(=O)(=O)NC2CCCCC2)cc1)NC1CC1	none
Cn1ccnc1C(=O)c1ccc(S(=O)(=O)N2CCCC2)cc1	none
CSc1nc(NCCOCCO)c2sc3nc(-c4ccco4)c4c(c3c2n1)CCC4	PABP FP inh 94, eIF4H inh 94
COc1ccc(C2Nc3cccc4cccc(c34)N2)cc1Br	eIF4H inh 62
CCn1c(C)cc(=S)c2ccccc21	PABP1 MLLE inh 40
Cn1ncc2nc[nH]c(=O)c21	PABP FP inh 1.2, eIF4H inh inconclusive
Cc1ccccc1C(=O)NNC(=O)CSc1nc2ccccc2c(=O)[nH]1	none
O=S(=O)(c1cccc2c(S(=O)(=O)N3CCCC3)cccc12)N1CCCC1	SKN-1 block 36.4
CCN(CC)CCCNc1nc2ccccc2c2[nH]c3ccc(OC)cc3c12	none (no result: PABP FP inh, eIF4H inh)
CSCCC(NC(=O)c1ccco1)C(=O)Nc1ccc(C)cn1 (stereo not given)	none (no result: PABP FP inh, eIF4H inh)
COc1cccc(NC(=O)CN2C(=O)NC(C)(c3ccc(C)cc3)C2=O)c1 (stereo not given)	none
Cc1ccc(S(=O)(=O)N(C)C)cc1NC(=S)NNC(=O)C(N)=O	PABP FP inh 61.0
COc1ccc(CCNC(=O)CSc2ccc(-c3ccco3)nn2)cc1OC	none
CCCCc1cc(=O)oc2cc(OCC(=O)NCCN3CCOCC3)ccc12	none
NC(=O)COc1ccc(-n2cnnn2)cc1	eIF4H inh 92
Nc1cccc2c1C(=O)N(c1ccccc1)C2=O	PABP1 MLLE inh 48 (no result: PABP FP inh, eIF4H inh)
CCOc1cccc2cc(C(=O)N3CCc4ccccc43)c(=O)oc12	SKN-1 block 47
Cc1[nH]c(C)c(S(=O)(=O)Nc2ccc(OC(F)(F)F)cc2)c1C(=O)N1CCCCC1	none
O=C1C=C(N(CCO)Cc2ccccc2)c2ccccc2C1=O	none
COc1ccc(-c2nnc(NC(=O)c3cccs3)s2)c(OC)c1	eIF4H inh 55
O=C(O)CN(c1ccccc1)C1SC(=O)NC1=O (stereo not given)	none
CC(Cc1c[nH]c2ccccc12)C(=O)O (stereo not given)	PABP FP inh 48
O=[N+]([O-])c1ccc(SCc2ccco2)cc1N1CCOCC1	none
Cc1ccc(-c2nc3s/c(=C\c4ccco4)c(=O)n3n2)cc1	PABP FP inh 45.3, eIF4H inh 82.0
O=C(O)c1ccc(N/N=C/c2ccc(-c3ccc(Cl)cc3Cl)o2)cc1	PABP FP inh 11
CCN(C(=O)CN1C(=O)S/C(=C\c2cccc(Cl)c2)C1=O)C1CCS(=O)(=O)C1 (stereo not given)	SKN-1 block 37
NC(=O)COc1ccc(NC(=O)CC23CC4CC(CC(C4)C2)C3)cc1	none
Cc1cccc(OCC(=O)O/N=C(\N)c2ccncc2)c1	none
O=C(Nc1ccc(F)cc1)c1nc[nH]c1C(=O)Nc1ccccc1[N+](=O)[O-]	none
CCOC(=O)c1ccc(N=Nc2c(C)c(C#N)c(O)[nH]c2=O)cc1	SKN-1 block 41.4
Cc1ccc(C(=O)NCCCNCCCNC(=O)c2ccc(C)nc2)cn1	none
Cc1cccc(N2C(=O)CC(Sc3ccccc3C(=O)O)C2=O)c1 (stereo not given)	none
COc1ccc(CN2CCC[C@]3(N[C@H](c4ccc(C)cc4)[C@@H]4C(=O)N(C)C(=O)[C@@H]43)C2=O)cc1	none (no result: PABP FP inh, eIF4H inh)
O=C(Nc1cccc(OC(F)(F)F)c1)C1Cc2c(-c3ccc4c(c3)OCO4)ccnc2O1 (stereo not given)	none (no result: PABP FP inh, eIF4H inh)

Screening results from PubChem BioAssay.
